Screening data: PubChem BioAssay, several laboratories
Sampled rows, rich in hits. Any-hit rate of the full collection: about 4%.
TAAR1 antagonist: human TAAR1 antagonists, primary screen, Fluo-8 calcium fluorescence, CHO RD-HGA16 cells; inhibition, % at 3 µM; 360,000 compounds, 1.5% hits; antagonist; AID 624466, 2012; Trace amine-associated receptor 1 (Homo sapiens), Q96RJ0;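 active = inhibition above a per-plate cutoff, the mean inhibition of test compounds on that plate plus 3 SD, cut at about 49% in these data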
Target sequence (Q96RJ0 whole entry, looked up): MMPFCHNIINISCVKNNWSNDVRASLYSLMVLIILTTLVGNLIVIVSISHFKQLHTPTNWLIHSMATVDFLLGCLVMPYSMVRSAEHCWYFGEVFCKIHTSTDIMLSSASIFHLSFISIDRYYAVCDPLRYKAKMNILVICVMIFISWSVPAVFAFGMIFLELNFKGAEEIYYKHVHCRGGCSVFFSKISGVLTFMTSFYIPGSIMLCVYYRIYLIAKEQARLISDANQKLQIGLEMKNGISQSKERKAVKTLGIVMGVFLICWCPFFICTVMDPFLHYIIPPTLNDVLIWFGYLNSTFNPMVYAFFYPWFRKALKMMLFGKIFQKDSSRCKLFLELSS
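Material: CHO RD-HGA16 cells bearing hTAAR1; compound dosing: one-point dosing, 3 µM nominal final; schedule: dye loading 75 min at 37 °C, then 30 min room temperature; measured by: calcium fluorescence with Fluo-8; control set: vehicle and agonist controls; replication: n of 1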
DAGLB inhibitor: DAGLB lipase inhibitors, primary screen, biochemical, fluorescence, HTS; HEK293T DAGLB membrane lysate, EnzChek fluorogenic substrate; inhibition, % at 5.17 µM; 340,000 compounds, 0.059% hits; in the data active = inhibition above about 34%
GPR7 antagonist: GPR7 receptor antagonists, primary screen, cell-based, fluorescence, single concentration | GPR7-expressing cells, fluorescence antagonist assay | inhibition, % at 4.4 µM | 290,000 compounds, 1.1% hits; in the data active = inhibition above about 16%, passing the limit was not always enough;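 also: cells stimulated with the agonist NPW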
Target sequence (P48145 whole entry, looked up): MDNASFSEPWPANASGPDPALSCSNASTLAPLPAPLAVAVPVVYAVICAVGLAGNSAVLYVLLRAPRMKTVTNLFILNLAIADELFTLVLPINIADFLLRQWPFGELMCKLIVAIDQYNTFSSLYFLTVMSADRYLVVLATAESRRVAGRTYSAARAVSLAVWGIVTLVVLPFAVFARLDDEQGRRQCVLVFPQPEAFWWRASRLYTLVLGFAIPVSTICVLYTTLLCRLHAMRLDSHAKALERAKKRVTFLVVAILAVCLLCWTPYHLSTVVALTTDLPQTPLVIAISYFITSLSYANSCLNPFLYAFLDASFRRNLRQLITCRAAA
TAAR1 agonist: human TAAR1 agonists, primary screen, Fluo-8 calcium fluorescence, CHO RD-HGA16 cells; vehicle wells 0%, saturating PEA agonist 100%; Trace amine-associated receptor 1 (Homo sapiens), Q96RJ0; activation, % at 3 µM; 360,000 compounds, 0.99% hits;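 active = activation above the mean activation of all test compounds in the run plus 3 SD, cut at about 38% in these data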
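Assay system: CHO-derived RD-HGA16 cells with stable Gα16 and human TAAR1; timing: 17-24 h seeding, 75 min 37 °C dye, 30 min RT; read-out: % activation from peak over basal fluorescence ratio, DMSO-to-PEA scaled; measured by: kinetic Fluo-8 calcium fluorescence; benchmarks: low control DMSO, high control PEA (EC100); doses: 3 µM single concentration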
MPTP block: mitochondrial permeability transition pore inhibitors, primary screen, biochemical, isolated mouse mitochondria, absorbance; Ca2+ swelling absorbance, 30 min; inhibition, % at 10 µM; 360,000 compounds, 1.4% hits;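 active = inhibition of 50% or more, scaled per plate between neutral and stimulator controls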
GPR7 antag cf: GPR7 receptor antagonists, confirmation, cell-based, fluorescence, single concentration | GPR7-expressing cells, calcium fluorescence antagonist mode | shares compounds with GPR7 antagonist | inhibition, % at 4.4 µM | AID 1952, 2009 | 2,400 compounds, 52% hits; in the data active = inhibition above about 24%;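 also: stimulated with the GPR7 agonist NPW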
MCHR1 antagonist: MCHR1 antagonists in cells, counter-screen for GPR7 antagonist project, cell-based, fluorescence, human | inhibition, % at 4.4 µM | AID 2148, 2009 | shares compounds with GPR7 antagonist | MCHR1-expressing cells, fluorescence antagonist assay | 2,400 compounds, 62% hits; in the data active = inhibition above about 22%
TAAR1 ag conf: human TAAR1 agonists, retest of hits, confirmation, Fluo-8 calcium fluorescence, CHO RD-HGA16 cells; shares compounds with TAAR1 agonist; scaled: DMSO 0%, maximal phenethylamine 100%; activation, % at 3 µM; 2,400 compounds, 82% hits;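 active = activation above a cutoff set at the run's mean compound activation plus 3 SD, cut at about 39% in these data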
Ga16 ag counter: nonselective calcium mobilization agonists, CHO-Ga16 cells, counter-screen for hTAAR1 agonist project, cell-based, fluorescence, CHO-Ga16 parental line; AID 651787, 2012; shares compounds with TAAR1 agonist; activation, % at 3 µM; Fluo-8 calcium fluorescence; normalized to maximal ATP response, DMSO zero; 2,400 compounds, 50% hits;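 active = activation above the run cutoff, the mean activation over all tested wells plus 3 SD, cut at about 12% in these data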
TAAR1 desens: TAAR1 desensitization by agonist hits, confirmation, counter-screen for TAAR1 agonist project, cell-based, fluorescence, tachyphylaxis; shares compounds with TAAR1 agonist; CHO RD-HGA16 hTAAR1, Fluo-8 calcium, beta-PEA response inhibition; inhibition, % at 3 µM; 2,400 compounds, 46% hits; AID 651951, 2012;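 active = inhibition above the run cutoff, the mean inhibition of all test compounds plus 3 SD, cut at about 49% in these data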;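 also: beta-PEA stimulus applied at its EC80; loss of beta-PEA calcium signal after compound pretreatment read as receptor desensitization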
Ga16 nonsel ant: inhibition of ATP-evoked calcium response in CHO-Ga16 cells, counter-screen for TAAR1 agonist project, cell-based, fluorescence | 2,400 compounds, 39% hits | CHO-Ga16 ATP-induced calcium, Fluo-8 fluorescence | inhibition, % at 3 µM | shares compounds with TAAR1 agonist;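 active = inhibition above the plate's mean compound inhibition plus 3 SD, computed per plate, cut at about 22% in these data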
A number is an active result.

Cc1c(Cl)ccc2c1NC(=O)[C@]21N[C@@H](Cc2ccccc2)[C@H]2C(=O)N(c3ccc(F)cc3)C(=O)[C@H]21 was read as TAAR1 antagonist inactive, DAGLB inhibitor inactive, GPR7 antagonist 35.7, TAAR1 agonist 92.2, MPTP block inactive, GPR7 antag cf 67.4, MCHR1 antagonist 69.4, TAAR1 ag conf 103.2, Ga16 ag counter 41.8, TAAR1 desens 74.8 and Ga16 nonsel ant 38.1.
For CCc1ccc(/C=C2/SC(=S)N(CCC(=O)NCCCN3CCOCC3)C2=O)cc1 the results were TAAR1 antagonist inactive, DAGLB inhibitor inactive, GPR7 antagonist inactive, TAAR1 agonist inactive and MPTP block inactive.
`CCOC(=O)c1c(C)[nH]c(C(=O)CN2C(=O)NC(C)(C)C2=O)c1C` gave TAAR1 antagonist inactive, DAGLB inhibitor inactive, TAAR1 agonist inactive and MPTP block inactive.
CN1CCN(C(=O)C[C@@H]2C[C@H]3c4cc(NC(=O)c5cccnc5)ccc4O[C@H]3[C@H](CO)O2)CC1 was read as TAAR1 antagonist inactive, DAGLB inhibitor inactive, TAAR1 agonist inactive and MPTP block inactive.
CCOC(=O)c1oc2ccc(OC)cc2c1NC(=O)CN1CCN(C)CC1 was read as TAAR1 antagonist inactive, DAGLB inhibitor inactive, GPR7 antagonist inactive, TAAR1 agonist inactive and MPTP block inactive.
`CCOC(=O)c1c(NC(=O)CN2C(=O)NC(C)(c3ccc(OC(F)F)cc3)C2=O)sc(C)c1C` (stereo unspecified) gave TAAR1 antagonist 53, DAGLB inhibitor inactive, GPR7 antagonist 71, TAAR1 agonist 87, MPTP block inactive, GPR7 antag cf 68, MCHR1 antagonist 86, TAAR1 ag conf 98, Ga16 ag counter 42, TAAR1 desens 86 and Ga16 nonsel ant 51.
For CC1(c2ccc(OC(F)F)cc2)NC(=O)N(CC(=O)Nc2ccc(OC(F)F)cc2)C1=O (stereo unspecified) the results were TAAR1 antagonist 83.2, DAGLB inhibitor inactive, GPR7 antagonist 86.4, TAAR1 agonist 103.0, MPTP block inactive, GPR7 antag cf 88.3, MCHR1 antagonist 86.5, TAAR1 ag conf 96.6, Ga16 ag counter 45.8, TAAR1 desens 82.4 and Ga16 nonsel ant 55.8.
For Cc1cc(NC(=O)CN2C(=O)NC(C)(c3ccc(OC(F)F)cc3)C2=O)no1 (stereo unspecified) the results were TAAR1 antagonist inactive, DAGLB inhibitor inactive, GPR7 antagonist 50.2, TAAR1 agonist 83.3, MPTP block inactive, GPR7 antag cf 51.2, MCHR1 antagonist 47.8, TAAR1 ag conf inactive, Ga16 ag counter inactive, TAAR1 desens inactive and Ga16 nonsel ant inactive.
For O=c1c(Cl)c(Cl)cnn1Cc1nnc(-c2ccccc2Br)o1 the results were TAAR1 antagonist 104, DAGLB inhibitor inactive, GPR7 antagonist 88, TAAR1 agonist 122, MPTP block inactive, GPR7 antag cf 89, MCHR1 antagonist 105, TAAR1 ag conf 141, Ga16 ag counter 111, TAAR1 desens 106 and Ga16 nonsel ant 99.
`CCCC(C)NC(=S)NC(=O)c1cc(S(=O)(=O)N2CCOCC2)ccc1C` (stereo unspecified) gave TAAR1 antagonist inactive, DAGLB inhibitor inactive, GPR7 antagonist inactive, TAAR1 agonist inactive and MPTP block inactive.
CN1CCN(C2=Cc3ccccc3Sc3cc(F)c(Cl)cc32)CC1 was read as TAAR1 antagonist inactive, DAGLB inhibitor inactive, GPR7 antagonist 27, TAAR1 agonist 46, MPTP block inactive, GPR7 antag cf 38, MCHR1 antagonist 58, TAAR1 ag conf 38, Ga16 ag counter 16, TAAR1 desens inactive and Ga16 nonsel ant 24.
Screening CC1(c2ccc(OC(F)F)cc2)NC(=O)N(CC(=O)Nc2ccc(Cl)cc2F)C1=O (stereo unspecified) returned TAAR1 antagonist 55.0, DAGLB inhibitor inactive, GPR7 antagonist 55.4, TAAR1 agonist 95.6, MPTP block inactive, GPR7 antag cf 66.9, MCHR1 antagonist 63.7, TAAR1 ag conf 91.0, Ga16 ag counter 46.8, TAAR1 desens 53.4 and Ga16 nonsel ant 43.2.
`NC(=Nc1ccccc1)Nc1ccccc1` gave TAAR1 antagonist 79, DAGLB inhibitor inactive, GPR7 antagonist 101, TAAR1 agonist 87, MPTP block inactive, GPR7 antag cf 98, MCHR1 antagonist 108, TAAR1 ag conf 118, Ga16 ag counter 83, TAAR1 desens 94 and Ga16 nonsel ant 67.
For Cc1ccc(NC(=S)NC(=O)Cc2ccccc2)c(O)c1 the results were TAAR1 antagonist inactive, DAGLB inhibitor inactive, GPR7 antagonist 29, TAAR1 agonist 66, MPTP block inactive, GPR7 antag cf 42, MCHR1 antagonist 29, TAAR1 ag conf 73, Ga16 ag counter 27, TAAR1 desens inactive and Ga16 nonsel ant 24.
`CCCCN(C)C1=CC2=CC(=C(C#N)C#N)CCC2CC1` (stereo unspecified) gave TAAR1 antagonist 108, DAGLB inhibitor inactive, GPR7 antagonist 75, TAAR1 agonist 992, MPTP block inactive, GPR7 antag cf 103, MCHR1 antagonist 110, TAAR1 ag conf 763, Ga16 ag counter 872, TAAR1 desens 106 and Ga16 nonsel ant 103.
